Sampled rows, rich in hits. Any-hit rate of the full collection: about 4.6%.
OX1R antag-1: antagonists of human orexin 1 receptor (OX1R) | OX1R-expressing cells, FRET antagonist read-out | inhibition, % at 6.6 µM | 330,000 tested, 1.8% active; in the data active = inhibition mostly above about 38%, no sharp cut-off; inactive = mostly below about 40%;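 also: 0% = agonist challenge alone and 100% = reference antagonist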
TAAR1 ag: human TAAR1 agonism | 360,000 tested, 0.99% active | Q96RJ0 | AID 624467 | activation, % at 3 µM | CHO RD-HGA16 TAAR1, Fluo-8 calcium fluorescence; vehicle wells 0%, saturating PEA agonist 100%;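 active = activation above the mean activation of all test compounds in the run plus 3 SD, cut at about 38% in these data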
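Test system: RD-HGA16 (CHO) cells co-expressing Gα16 and hTAAR1 | Doses: Single dose, 3 µM | Schedule: 17-24 h seeding, 75 min 37 °C dye, 30 min RT | Evaluation: % activation from peak over basal fluorescence ratio, DMSO-to-PEA scaled | Technique: Kinetic Fluo-8 calcium fluorescence | Benchmarks: Low control DMSO, high control PEA (EC100)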
GPR7 antagonist: human neuropeptides B/W receptor 1 antagonism; P48145; inhibition, % at 4.4 µM; GPR7-expressing cells, fluorescence antagonist assay; AID 1861; 290,000 tested, 1.1% active; in the data active = inhibition above about 16%, passing the limit was not always enough;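 also: cells stimulated with the agonist NPW; 0% = agonist with vehicle and 100% = vehicle without agonist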
Target sequence (P48145 whole entry, looked up): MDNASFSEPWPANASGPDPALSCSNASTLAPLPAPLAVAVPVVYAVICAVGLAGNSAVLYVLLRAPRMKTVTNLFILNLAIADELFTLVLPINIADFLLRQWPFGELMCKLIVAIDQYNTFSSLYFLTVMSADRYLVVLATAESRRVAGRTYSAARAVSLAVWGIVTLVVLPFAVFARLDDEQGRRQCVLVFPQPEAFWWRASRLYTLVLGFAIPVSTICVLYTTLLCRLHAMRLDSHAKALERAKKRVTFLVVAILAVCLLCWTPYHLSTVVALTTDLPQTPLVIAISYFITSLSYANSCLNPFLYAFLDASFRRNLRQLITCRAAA
OX1R antag-2: blocks the human orexin 1 receptor; O43613; CHO/OX1R cells, Fluo-8 calcium fluorescence, orexin A; inhibition, % at 5 µM; 330,000 tested, 0.43% active;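 active = inhibition above its plate's threshold, mean inhibition of all tested compounds on the plate plus 3 SD, cut at about 37% in these data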;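 also: 0% = orexin A challenge wells and 100% = SB-334867-A antagonist wells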
TAAR1 antagonist: antagonists of human TAAR1 | Q96RJ0 | CHO RD-HGA16 TAAR1, Fluo-8 calcium fluorescence, antagonist | inhibition, % at 3 µM | 360,000 tested, 1.5% active;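 active = inhibition above a per-plate cutoff, the mean inhibition of test compounds on that plate plus 3 SD, cut at about 49% in these data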;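 also: 0% = DMSO plus EC80 beta-PEA response and 100% = DMSO alone without agonist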
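Assay system: RD-HGA16 CHO cells with stable hTAAR1 and Gα16 / Reagent: EC80 β-phenethylamine stimulus / Doses: 3 µM, single point / Timing: dye loading 75 min at 37 °C, then 30 min room temperature / Measured by: Fluo-8 intracellular calcium dye fluorescence, real-time kinetic reads / Controls: vehicle wells and EC80 agonist wells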
CHO parental Ca: signal in parental CHO cells, OX1R antagonist counter-screen; inhibition, % at 5.6 µM; parental CHO-K1, ATP-induced calcium, Fluo-8 fluorescence; 330,000 tested, 0.63% active; AID 463079;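 active = inhibition above that plate's mean sample inhibition plus 3 SD, cut at about 26% in these data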;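 also: 0% = ATP-challenged DMSO wells and 100% = DMSO wells without ATP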
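Test system: untransfected parental CHO cell line. Compound: one dose, 5.6 µM nominal. Detection: intracellular calcium via Fluo-8 no-wash fluorescent dye. Measure: % inhibition. Benchmarks: ATP-challenged DMSO wells low, unchallenged DMSO wells high.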
OX1R HTRF conf: OX1R (human) antagonism, HTRF confirmed | OX1R-expressing cells, HTRF antagonist assay | 1,800 tested, 49% active | shares compounds with OX1R antag-1 | inhibition, % at 6.6 µM; in the data active = inhibition above about 55%;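 also: CHO cells expressing OX1R stimulated with orexin A at about EC80; 0% = agonist challenge alone and 100% = reference antagonist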
CHO-K1 HTRF cnt: signal in parental CHO-K1 cells, OX1R antagonist counter-screen; inhibition, % at 6.6 µM; 1,800 tested, 48% active; shares compounds with OX1R antag-1; HTRF counterscreen; in the data active = inhibition above about 17%;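 also: 0% = agonist challenge with vehicle and 100% = vehicle alone without agonist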
* = called active by the depositor; / = not tested or not shown.

SMILES	OX1R antag-1	TAAR1 ag	GPR7 antagonist	OX1R antag-2	TAAR1 antagonist	CHO parental Ca	OX1R HTRF conf	CHO-K1 HTRF cnt
COc1ccc(CNC(=O)c2sc(=O)n(Cc3cc(Cl)ccc3OC)c2C)cc1	/	11	/	/	25	/	/	/
COc1ccccc1OCCCOc1cccc(/C=C2\SC(=O)NC2=O)c1	78*	5	7	-13	28	-10	54	22*
COc1cccc(N/C=C/c2onc(C)c2[N+](=O)[O-])c1	11	7	-20	-5	2	-3	/	/
O=C(N/N=C/c1ccc(Br)o1)c1cc([N+](=O)[O-])cc([N+](=O)[O-])c1	81*	1	-6	-7	20	-17	37	56*
COc1ccc(-c2coc3c(C(=O)NCc4cccs4)cccc23)c(C)c1	/	1	/	/	38	/	/	/
Oc1ccc(N2CCN(C(=S)NCCc3ccccc3)CC2)cc1	24	31	0	-14	9	-4	/	/
CCn1c(/C=C2\C(=O)N(C)c3ccccc32)nc2ccccc2c1=O	20	9	-4	-31	6	-13	/	/
C[C@@H]1C=CCCO[C@]12C(=O)N(CC1CC1)c1ccccc12	/	0	/	/	-35	/	/	/
Cc1ccc2nc3c(cc(C(=O)NCCc4ccccc4)c(=N)n3CCCN3CCOCC3)c(=O)n2c1	115*	2	0	-13	1	5	68*	69*
c1ccc(C[n+]2cccc3c4ccccc4ccc32)cc1	77*	1	-11	-14	-11	-6	41	47*
CCOc1ccc(N(C(=O)c2snc(C(N)=O)c2N)C(CC)C(=O)NC2CCCC2)cc1 (stereo not drawn)	7	-4	-8	1	-2	-6	/	/
CCOC(=O)c1ccc(CNCc2ccccc2)cc1	80*	6	-1	-28	4	-8	27	-2
Cn1cc(/C=N\O)nc2c(=O)n(-c3ccccc3)c(=O)nc1-2	78*	3	-7	-2	4	-7	68*	89*
COc1ccc(NC(=O)/C=C/c2c(Cl)nc3ccccn23)cc1	111*	2	-12	18	15	-28	96*	17*
COc1ccc(-c2n[nH]nc2C2=CC(=O)CC(C)(C)C2)cc1	/	-1	/	/	-14	/	/	/
CCN(CC(=O)Nc1sc2c(c1C#N)CCCC2)Cc1nc2ccccc2c(=O)[nH]1	83*	5	-11	24	28	-14	58*	0
CCNC(=S)NNC(=O)c1cc(-c2ccc(OCC)cc2)nc2ccccc12	3	8	-17	-27	22	-33	/	/
N#Cc1cc([N+](=O)[O-])ccc1NC(=O)COC(=O)C1CC2CCCC(C1)C2=O (stereo not drawn)	88*	2	/	-20	-6	-3	33	43*
CCOC(=O)c1cc2c(=O)n3ccccc3nc2n(CCCOC)c1=NC(=O)C(C)(C)C	84*	0	3	-41	-4	-21	21	27*
Cn1c(N)c(C(=O)COC(=O)c2ccc([N+](=O)[O-])o2)c(=O)n(C)c1=O	105*	0	1	-11	0	-11	31	55*
O=C1CC(c2ccccc2)CC2=C1C1(CCCC1)N=C(Nc1nc3ccccc3o1)N2 (stereo not drawn)	/	3	/	/	1	/	/	/
CC(=O)OC[C@@H]1CN(Cc2ccccc2)C[C@H](n2cnc3c(NCC(C)C)ncnc32)O1	/	0	/	/	-16	/	/	/
CC1CC(C)(C)CC2(C1)NC(=O)N(CC(=O)Nc1ccc3c(c1)OCO3)C2=O (stereo not drawn)	/	0	/	/	-1	/	/	/
O=C1c2ccccc2C(=O)c2c1cccc2N1CCOCC1	81*	4	-8	-23	-2	-16	43	34*
CCCNC(=O)COC(=O)c1cccnc1Nc1ccccc1F	34	-2	-12	-3	-13	-11	/	/

Compound activity from PubChem.
